Assay results pooled from the literature.
Protocols differ between the studies behind these lines.

Compound	tested on	test	test system	setting	measurement	value
COc1ccc(OS(=O)(=O)NC(=O)CCCCc2ccccc2)cc1	Bacillus anthracis	microbial growth	STERNE34F2	–	MIC	200 µg/mL
OC[C@H]1O[C@@H](n2cnc3c(NC4CCCC4)ncnc32)[C@H](O)[C@@H]1O	–	MES seizures	rat	oral	ED50	> 10 mg/kg
CCCCCCCC/C=C\CCCCCCCCNC(=O)CP(=O)(O)O	Bacillus anthracis	microbial growth	STERNE34F2	–	MIC	0.1 µg/mL
CCCCCCCCCC#CCCCCC(=O)O	Leishmania infantum	parasite growth	–	promastigote	EC50	102 µM
O=C1NN=C(N=Cc2ccccc2O)C1=NNn1c(-c2ccccc2)nc2ccccc2c1=O	Vibrio cholerae	microbial growth, broth dilution	–	24 h	MIC	55.4 µM
O=C(CCCCC1CCCCC1)CP(=O)(O)O	Bacillus anthracis	microbial growth	STERNE34F2	–	MIC	200 µg/mL
CC[C@H]1OC(=O)[C@H](C)[C@@H](O[C@H]2C[C@@](C)(OC)[C@@H](O)[C@H](C)O2)[C@H](C)[C@@H](O[C@@H]2O[C@H](C)C[C@H](N(C)C)[C@H]2O)[C@](C)(O)C[C@@H](C)C(=O)[C@H](C)[C@@H](O)[C@]1(C)O	Bacillus anthracis	microbial growth	34F2	–	MIC	3.13 µM
CC1=NN(CNc2ccc(Cl)cc2)C(=O)C1=NNn1c(-c2ccccc2)nc2ccccc2c1=O	Vibrio cholerae	microbial growth, broth dilution	–	24 h	MIC	103 µM
CC(C=CC(O)=C1C(=O)CNC1=O)=CC(C)C1OC2(C)OC(C(O)C=C2C)C1C (stereo not drawn)	Bacillus anthracis	microbial growth	34F2	–	MIC	25 µM
CCOC(=O)Nc1ccc(NCc2ccc(F)cc2)cc1N	–	MES seizures	rat	intraperitoneal	ED50	4.01 mg/kg
CCCCCCCCCCCC(=O)NP(=O)(O)O	Bacillus anthracis	microbial growth	STERNE34F2	–	MIC	> 200 µg/mL
CC1=NN(CNc2ccc(O)cc2)C(=O)C1=NNn1c(-c2ccccc2)nc2ccccc2c1=O	Vibrio cholerae	microbial growth, broth dilution	–	24 h	MIC	107 µM
CCCCCCCCCCCC(=O)CP(=O)(O)O	Bacillus anthracis	microbial growth	STERNE34F2	–	MIC	50 µg/mL
CN1C(=O)CC(=O)N(c2ccccc2)c2cc(Cl)ccc21	–	MES seizures	rat	intraperitoneal	ED50	36.3 mg/kg
COC[C@@H](NC(C)=O)C(=O)NCc1ccc(OCc2ccccc2)cc1	–	MES seizures	rat	oral	ED50	< 10 mg/kg
Cn1cnc2nc(NCc3ccc(Cl)c(Cl)c3)[nH]c(=O)c21	Bifidobacterium	microbial growth, agar dilution	–	48 h	MIC	> 32 µg/mL
CC1=NN(CNC(=O)c2ccccc2)C(=O)C1=NNn1c(-c2ccccc2)nc2ccccc2c1=O	Vibrio cholerae	microbial growth, broth dilution	–	24 h	MIC	51.9 µM
CC(=O)C1=C(O)C(CC(C)C)NC1=O (stereo not drawn)	Stenotrophomonas maltophilia	microbial growth	ATCC13637	–	MIC	> 200 µg/mL
